Test results taken from publication PMC8542566 (Cell chemical biology, 2021).

Assays:
TgPPT1 = assay: Inhibition of recombinant TgPPT1, turnover of 4MU-octanoate; format: biochemical, Toxoplasma gondii; details: recombinant enzyme, 4MU-octanoate substrate; result in words
In short: (§1)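 Purified full-length N-terminal His6 enzyme from E. coli, 50 nM final, with 10 μM test compound in 20 mM HEPES, 150 mM NaCl, 10 mM CHAPS, pH 7.4, at 37°C. 4MU-octanoate hydrolysis followed by fluorescence. Initial rates taken from a linear fit, in triplicate, normalized to DMSO control and expressed as percent inhibition.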

TgASH3 = assay: Inhibition of recombinant TgASH3, turnover of 4MU-octanoate; format: biochemical, Toxoplasma gondii; details: recombinant enzyme, 4MU-octanoate substrate; result in words
In short: as §1

TgASH4 = assay: Gel-based competitive FP-TAMRA labeling of recombinant TgASH4; format: binding, Toxoplasma gondii; details: recombinant enzyme, gel-based FP-TAMRA competition; result in words
In short: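 Full-length N-terminal His6 enzyme, expressed in E. coli BL21-CodonPlus(DE3)-RIL (0.5 mM IPTG, 16 h, 19°C) and purified. 300 ng enzyme pre-incubated with DMSO or test compound (10 μM) for 30 min on ice, then labeled with FP-TAMRA for 30 min at 37°C. Quenched in reducing SDS buffer, resolved by SDS-PAGE, fluorescence-scanned (532 nm laser, 610 nm filter). Residual labeling expressed as percent inhibition versus DMSO.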

TgASH2 = assay: Inhibition of recombinant TgASH2, turnover of 4MU-octanoate; format: biochemical, Toxoplasma gondii; details: recombinant enzyme, 4MU-octanoate substrate; result in words
In short: as §1

[1] = test system: T. gondii tachyzoites in HFFs; assay: Rosette formation assay; format: cell-based, Toxoplasma gondii; details: 10 μM dose, wild-type parasites in HFFs, 24 h
In short: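 Freshly egressed wild-type tachyzoites pre-treated with DMSO or 10 μM test compound were grown 24 h on confluent HFF coverslips (DMEM, 10% serum complex, 37°C, 5% CO2). Cells were PFA-fixed, Triton-permeabilized, BSA-blocked, stained with anti-Toxo-FITC (1:1000, overnight, 4°C), DAPI-mounted and imaged by confocal microscopy.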

Structure (SMILES)	inhibitory activity against recombinant TgPPT1 (TgPPT1)	inhibition of TgASH3 (TgASH3)	inhibition of TgASH4 (TgASH4)	inhibition of TgASH2 (TgASH2)	rosette formation inside the host cell [1]
O=C(O)c1cccc(NC(=S)Nc2ccc3c(Cl)c(OCCBr)oc(=O)c3c2)c1 [JCP342]	significant inhibitory activity	–	–	–	–
O=c1oc(OCCBr)c(Cl)c2ccc(NC(=S)Nc3ccccc3)cc12 [JCP343]	virtually no activity	potent inhibitors	potent inhibitors	potent inhibitors	–
CCCCCCCCCCC[C@@H](C[C@@H]1OC(=O)[C@H]1CCCCCC)OC(=O)[C@H](CC(C)C)NC=O [Orlistat]	–	–	–	–	disordered rosettes
